# Screens deposited in PubChem by several laboratories.
# HNF4A DNA FP = change in binding of human HNF4A to DNA, primary screen, biochemical, fluorescence polarization, FITC-DNA; Hepatocyte nuclear factor 4-alpha (Homo sapiens), P41235; AID 1224865, 2016; 1 h; 360,000 tested, 0.3% active; activity change, % at 10 µM; in the data active = activity change above about 30%, passing the limit was not always enough
# ATG4B inhibitor = ATG4B protease inhibitors, primary screen, biochemical, fluorescence, uHTS. 340,000 tested, 0.51% active. Cysteine protease ATG4B (Homo sapiens), Q9Y4P1. AID 504462, 2011. ATG4B cleavage of LC3-PLA2, NBD-HPC fluorescence, 1 h. inhibition, % at 8.33 µM
# CSN inh = inhibitors of CSN-mediated cullin deneddylation, primary screen, biochemical, fluorescence polarization, uHTS; 360,000 tested, 0.38% active; inhibition, % at 12.5 µM; Purified CSN, SCF-Nedd8-OG deneddylation;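 active = pattern-corrected inhibition above about 35%, with an unprinted fluorescence ratio check between 0.5 and 1.5, limit read from the data, passing the limit was not always enough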;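 also: 0% = enzyme with substrate and 100% = substrate without enzyme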
# Target sequence (Q92905 whole entry, looked up, one chain of several): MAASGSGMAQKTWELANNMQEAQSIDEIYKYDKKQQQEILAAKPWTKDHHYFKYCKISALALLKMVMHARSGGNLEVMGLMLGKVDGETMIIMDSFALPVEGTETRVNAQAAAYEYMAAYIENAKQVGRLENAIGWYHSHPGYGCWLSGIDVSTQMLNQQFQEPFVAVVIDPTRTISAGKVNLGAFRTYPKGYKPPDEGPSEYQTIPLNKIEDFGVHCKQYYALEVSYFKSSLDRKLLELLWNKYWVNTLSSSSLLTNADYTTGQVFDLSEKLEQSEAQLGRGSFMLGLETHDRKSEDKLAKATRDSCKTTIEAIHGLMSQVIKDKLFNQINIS
#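 Assay system: purified human Csn5 enzyme expressed in HEK293T cells; measure: % inhibition; also added: SCFSkp2-Nedd8OG substrate at 10 nM final; technique: fluorescence polarization; times: reaction 90 min, room temperature; medium: Tris buffer pH 7.5, NaCl, DTT, Tween-20, trehalose, ovalbumin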
# SENP1 FRET inh = human SENP1 catalytic domain inhibitors, primary screen, biochemical, FRET, uHTS; Sentrin-specific protease 1 (Homo sapiens), Q9P0U3; recombinant SENP1 catalytic domain, CyPet-SUMO1-YPet FRET cleavage; inhibition, % at 10 µM; 360,000 tested, 0.21% active; AID 624204, 2012;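 active = inhibition at least 30% at 10 µM, raw YFP signal under a set limit, fluorescence ratio 0.5 to 1.5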;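 also: 0% = enzyme with DMSO and 100% = no enzyme wells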
#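 Material – human SENP1 catalytic domain · Input – SENP1 enzyme, 20 pM final · Compound dosing – single concentration of 10 µM compound, 0.5% DMSO final · Timing – enzyme reaction for 50 min at room temperature, dark · Measured by – FRET fluorescence in CFP and YFP emission channels · Control set – no-enzyme wells low, DMSO-plus-enzyme wells high control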
# TPT1 inhibitor = Candida albicans TPT1 enzyme inhibitors, primary screen, biochemical, fluorescence polarization. recombinant caTPT1, FP RNA substrate dephosphorylation. tRNA 2'-phosphotransferase TPT1 (Candida albicans SC5314). inhibition, % at 5 µM. 300,000 tested, 0.81% active. AID 1962, 2009;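 active = inhibition above the mean of all tested compounds plus 3 SD, set per screening campaign, cut at about 24% in these data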;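 also: plate controls were DMSO alone for no effect and ferristatin control at 100 nM for full effect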
# Rpn11 block = Rpn11 (PSMD14) deubiquitinase inhibitors, primary screen, biochemical, fluorescence polarization, uHTS; 26S proteasome non-ATPase regulatory subunit 14 (Homo sapiens), O00487; human 26S proteasome, Ub4-pepOG fluorescence polarization; 20S core pre-blocked with epoxomicin; inhibition, % at 20 µM; 360,000 tested, 0.59% active; AID 588493, 2011;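 active = inhibition at 20 µM, scaled to each plate's controls, above about 33%, limit read from the data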
# Rpn11 confirm = Rpn11 (PSMD14) deubiquitinase inhibitors, confirmation, biochemical, fluorescence polarization, single concentration. purified human 26S proteasome, Ub4-pepOG fluorescence polarization; proteasome pretreated with epoxomicin. 1,900 tested, 29% active. inhibition, % at 20 µM. shares compounds with Rpn11 block. AID 602318, 2012
# MMP-2 inh = MMP-2 enzyme inhibition, confirmation, counter-screen for RPN11 inhibitor project, biochemical, fluorescence, single concentration; 1,900 tested, 4% active; recombinant MMP-2, FRET peptide cleavage fluorescence; inhibition, % at 20 µM; shares compounds with Rpn11 block; AID 602330, 2012;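 also: human MMP-2 activated beforehand with APMA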
# Thrombin inh = bovine thrombin protease inhibition, confirmation, counter-screen for Rpn11 inhibitor project, biochemical, fluorescence polarization, single concentration | shares compounds with Rpn11 block | bovine thrombin cleavage of Ub4-pepOG | inhibition, % at 20 µM | 1,900 tested, 13% active;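 active = mean inhibition at least 40% at 20 µM, or signal 3 deviations below plate average, so some actives read negative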;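 also: plate controls were thrombin with DMSO for no effect and buffer wells lacking thrombin for full effect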
# Starred values were filed as active, the others as inactive; · = no result shown. Shown are actives, neighbours in structure and some others; about 2% of the full set was active somewhere. Rule as the data show it, unless noted: active = inhibition above about 40%; inactive = the rest.
SMILES,HNF4A DNA FP,ATG4B inhibitor,CSN inh,SENP1 FRET inh,TPT1 inhibitor,Rpn11 block,Rpn11 confirm,MMP-2 inh,Thrombin inh
CCOc1ccc(C(=O)Nc2cccc(-c3nc4cccnc4o3)c2)cc1Cl,2,8,-7,2,3,55*,19,-24,3
O=C(Nc1ccc2oc(-c3ccc(Cl)c(Cl)c3)nc2c1)c1ncn[nH]1,-13,-6,7,1,-4,49*,-11,-41,-4
Cc1nc(SCc2nc3ccc(Br)cc3[nH]2)c2oc3ccccc3c2n1,0,-9,12,-21,·,52*,44*,-19,16
Cc1cc(SCC(=O)NN)c2cc(Br)ccc2n1,3,0,9,-2,1,43*,3,-28,-5
CCCCOCCCNCC(=O)Nc1ccc(S(N)(=O)=O)cc1,1,-4,-4,-1,0,-6,·,·,·
Cn1c(N)c(C(=O)COC(=O)c2cc(-c3ccccc3)nc3ccccc23)c(=O)n(Cc2ccccc2)c1=O,20,-5,-1,-84,6,45*,33,2,20
Cc1sc2nc(SCC(=O)Nc3ccccc3F)[nH]c(=O)c2c1C,0,-1,-3,0,2,0,·,·,·
O=C(CCNS(=O)(=O)c1ccccc1C(F)(F)F)NCCCc1ccccc1,3,-10,-1,-3,·,4,·,·,·
COC(=O)[C@@]1(C)[C@H]2C(=O)N(Cc3ccccc3)C(=O)[C@H]2[C@H]2CN=C(SCC(=O)c3ccccc3)N21,6,-7,0,0,·,-3,·,·,·
Cc1ccccc1CN1C(=O)C(C)Sc2ccc(-c3ccco3)cc21 (stereo not given),19,·,30,-7,·,60*,46*,4,25
CSc1nc(-c2ccco2)cc(C(F)(F)F)c1C#N,21,2,-1,-2,0,134*,-2,-29,5
COc1cccc(-c2cnc(C(O)c3ccc(C)cc3C)[nH]2)c1 (stereo not given),1,·,7,-1,·,-2,·,·,·
O=C1C(=Cc2cn(-c3ccccc3)nc2-c2ccc(OCc3ccccc3)cc2)SC(=S)N1CCS(=O)(=O)O,-46,·,29,1,·,98*,90*,29,134*
Cn1cncc1C#Cc1ccc2cc(C3(O)CCCCC3)oc(=O)c2c1,3,10,36*,3,·,47*,90*,6,31
COc1ccc(-c2nc(CN3CCN(C(=O)c4ccco4)CC3)c(C)o2)c(F)c1,3,23,-1,-7,-1,-10,·,·,·
CC(C)c1ccc(Nc2nc(N3CCOCC3)nc(N3CCOCC3)n2)cc1,4,·,2,0,·,0,·,·,·
CCCc1noc(-c2ccc(-c3ccccc3)cc2)n1,-35,-5,2,1,-7,196*,-1,-9,-11
